Experimental data gathered from unrelated publications.
Protocols differ between the studies behind these lines.
Read-out: cell growth or viability

SMILES | cell line | technique | concentration | time | endpoint | value
COc1cc(OC)c2c(=O)cc(-c3ccccc3)oc2c1-c1c(OC)cc(OC)c2c(=O)cc(-c3ccccc3)oc12 | HS27 | MTT |  | 24 h | CC50 | > 200 µM
C[C@]1(CO)[C@H]2CC[C@@H]3CN(Cc4ccco4)[C@@H](C4=CCOC4=O)C[C@H]3[C@]2(C)CC[C@H]1O | MRC5 | ATP luminescence | 25 µM | 72 h | cell death | -0.1%
CC(C)(C)CC(C)(C)Nc1c(-c2cccnc2)nc2ncccn12 | MDA-MB-231 | MTT | 25 µM | 48 h | viability | 85.2%
C[C@]1(CO)[C@H]2CC[C@@H]3CN(Cc4cccs4)[C@@H](C4=CCOC4=O)C[C@H]3[C@]2(C)CC[C@H]1O | MRC5 | ATP luminescence | 25 µM | 72 h | cell death | -7.4%
COc1ccc(COc2ccc(NC(=O)NC[C@H]3O[C@H](n4cc(C)c(=O)[nH]c4=O)C[C@@H]3O)cc2)cc1 | MRC5 |  |  |  | CC50 | > 50 µM
COc1cc(OC)c2c(=O)cc(-c3ccc(N(C)C)cc3)oc2c1-c1c(OC)cc(OC)c2c(=O)cc(-c3ccc(N(C)C)cc3)oc12 | HS27 | MTT |  | 24 h | CC50 | > 200 µM
COc1cccc2c1C(=O)c1c(O)c3c(c(O)c1C2=O)C[C@@](O)(C(=O)CO)C[C@@H]3O[C@H]1C[C@H](N)[C@H](O)[C@H](C)O1 | MDA-MB-231 | MTT | 25 µM | 48 h | viability | 33.8%
CCCCN1C[C@H]2CC[C@@H]3[C@]4(C)COC(C)(C)O[C@@H]4CC[C@@]3(C)[C@@H]2C[C@@H]1C1=CCOC1=O | MRC5 | ATP luminescence | 25 µM | 72 h | cell death | 33.7%
CC(C)(C)CC(C)(C)Nc1c(-c2cccc(C#N)c2)nc2ncccn12 | MDA-MB-231 | MTT | 25 µM | 48 h | viability | 75.8%
COc1ccc(S(=O)(=O)ON=C2C=C(C)C(=O)C(C)=C2)cc1 | MDA-MB-231 |  |  |  | CC50 | 1.03 µM
COc1cc(C)cc2oc(-c3ccc(N(C)C)cc3)cc(=O)c12 | HS27 | MTT |  | 24 h | CC50 | 141 µM
CC(=O)OC[C@@]1(C)[C@H]2CC[C@@H]3CN(C(C)C)[C@@H](C4=CCOC4=O)C[C@H]3[C@]2(C)CC[C@H]1OC(C)=O | MRC5 | ATP luminescence | 25 µM | 72 h | cell death | -2.1%
